Assay results reported in ChEMBL document CHEMBL1123952, “(Phosphinyloxy)acyl amino acid inhibitors of angiotensin converting enzyme (ACE). 1. Discovery of (S)-1-[6-amino-2-[[hydroxy(4-phenylbutyl)phosphinyl]oxy]-1-oxohexyl]-L -proline a novel orally active inhibitor of ACE” (J Med Chem, 1988).

What was measured:
[1] = test system: Rattus norvegicus; experiment: In vivo inhibition of angiotensin I induced pressor effect after iv administration in rats; type: functional
In short: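 Conscious, unrestrained male Sprague-Dawley rats (225-275 g) with aortic and vena caval catheters, recovered at least 2 weeks. […] Compound was given iv in water or 5% NaHCO3 and responses followed up to 70 min. Maximum inhibition was averaged over four rats per dose; ED50 was interpolated from the maximum-inhibition vs dose plot.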

[2] = biological target: T1, Angiotensin-converting enzyme (Oryctolagus cuniculus, UniProt P12822); experiment: In vitro inhibition of angiotensin I converting enzyme in rabbit lung with hippuryl-histidyl-leucine as substrate; type: tissue-based; details: read-out: I50
T1 sequence (P12822 whole entry): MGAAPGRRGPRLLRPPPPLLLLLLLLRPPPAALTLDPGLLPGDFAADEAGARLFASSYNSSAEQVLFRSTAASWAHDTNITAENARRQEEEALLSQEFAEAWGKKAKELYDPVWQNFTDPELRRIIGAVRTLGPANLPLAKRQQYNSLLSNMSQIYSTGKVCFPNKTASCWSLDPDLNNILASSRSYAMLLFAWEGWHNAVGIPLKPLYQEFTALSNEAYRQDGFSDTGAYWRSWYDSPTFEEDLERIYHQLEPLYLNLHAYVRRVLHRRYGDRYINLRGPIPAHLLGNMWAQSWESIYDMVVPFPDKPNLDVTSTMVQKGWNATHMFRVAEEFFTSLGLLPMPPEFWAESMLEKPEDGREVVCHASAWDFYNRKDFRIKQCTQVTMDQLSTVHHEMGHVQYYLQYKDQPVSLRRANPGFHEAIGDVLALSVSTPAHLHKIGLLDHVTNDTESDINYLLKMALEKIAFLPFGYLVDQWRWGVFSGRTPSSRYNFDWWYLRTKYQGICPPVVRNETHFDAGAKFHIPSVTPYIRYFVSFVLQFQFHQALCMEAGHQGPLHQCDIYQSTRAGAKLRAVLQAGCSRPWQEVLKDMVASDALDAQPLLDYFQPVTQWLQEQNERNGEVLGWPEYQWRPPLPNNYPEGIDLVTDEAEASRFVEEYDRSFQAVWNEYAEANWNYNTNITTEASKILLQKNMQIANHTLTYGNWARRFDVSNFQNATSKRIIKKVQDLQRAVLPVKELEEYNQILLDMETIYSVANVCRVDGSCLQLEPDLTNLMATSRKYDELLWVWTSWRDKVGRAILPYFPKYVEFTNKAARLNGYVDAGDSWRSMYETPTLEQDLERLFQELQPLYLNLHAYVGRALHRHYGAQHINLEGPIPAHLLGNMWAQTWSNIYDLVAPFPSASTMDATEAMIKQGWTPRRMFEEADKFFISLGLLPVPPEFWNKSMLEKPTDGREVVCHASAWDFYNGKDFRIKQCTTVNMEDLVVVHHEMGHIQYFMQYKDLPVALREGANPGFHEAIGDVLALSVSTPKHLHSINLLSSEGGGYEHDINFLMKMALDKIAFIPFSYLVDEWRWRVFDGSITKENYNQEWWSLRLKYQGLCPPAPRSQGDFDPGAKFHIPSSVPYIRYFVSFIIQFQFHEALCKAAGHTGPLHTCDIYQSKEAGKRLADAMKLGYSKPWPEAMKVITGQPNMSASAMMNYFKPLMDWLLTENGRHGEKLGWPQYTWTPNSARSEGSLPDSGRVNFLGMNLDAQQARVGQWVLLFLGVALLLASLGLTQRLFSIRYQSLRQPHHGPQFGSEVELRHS
In short: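 Rabbit lung ACE with synthetic substrate hippurylhistidylleucine; the liberated hippuric acid was quantitated spectrophotometrically. Conditions follow the authors' earlier method.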

[3] = test system: Rattus norvegicus; experiment: In vivo inhibition angiotensin I induced pressor effect after po administration of 5 umol/kg in rats; type: functional
In short: (§1)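 Normotensive catheterized male Sprague-Dawley rats (225-275 g), conscious and unrestrained. Compound was given orally at 5.0 µmol/kg in water, 5% NaHCO3 or 1% agar suspension. Angiotensin I (310 ng/kg iv) pressor responses were compared with pre-dose responses for up to 280 min. Maximum percent inhibition is the mean of four animals.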

[4] = test system: Rattus norvegicus; experiment: In vivo inhibition of angiotensin I induced pressor effect after po administration in rats; type: functional
In short: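 Oral dosing of conscious catheterized male Sprague-Dawley rats (225-275 g) in water, 5% NaHCO3 or 1% agar suspension. Angiotensin I (310 ng/kg iv) pressor responses were followed up to 280 min against pre-dose values, with four rats per dose. ED50 was interpolated from a plot of maximum inhibition vs dose.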

[5] = test system: Rattus norvegicus; experiment: In vivo inhibition angiotensin I induced pressor effect after (5 uML/kg) p.o. administration in rats; type: functional; in short: as §1

SMILES	ED50 [1] [µmol/kg]	IC50 [2] [nM]	inhibition in vivo at 5 µmol/kg [3] [%]	ED50 [4] [µmol/kg]	Inhibition [5] [%]
NCCCC[C@H](OP(=O)(O)CCCCc1ccc(F)cc1)C(=O)N1CCC[C@H]1C(=O)O	0.067	31	81	0.89	–
NCCCC[C@H](OP(=O)(O)CCCCc1cccnc1)C(=O)N1CCC[C@H]1C(=O)O	0.19	94	56	–	–
CCCCCCCCP(=O)(O)O[C@@H](CCCCN)C(=O)N1CCC[C@H]1C(=O)O	0.091	38	83	1.4	–
CCOC(=O)[C@H](CCc1ccccc1)N[C@@H](C)C(=O)N1CCC[C@H]1C(=O)O	–	–	–	0.46	–
CCCCCCCCCCP(=O)(O)O[C@@H](CCCCN)C(=O)N1CCC[C@H]1C(=O)O	0.17	95	2	–	–
NCCCC[C@H](OP(=O)(O)CCCCc1ccccc1)C(=O)N1CCC[C@H]1C(=O)O [CERONAPRIL]	0.063	36	–	0.53	90
CC(=O)NCCC[C@H](OP(=O)(O)CCCCc1ccccc1)C(=O)N1CCC[C@H]1C(=O)O	0.25	42	4	–	–
CCCC[C@H](OP(=O)(O)CCCCc1ccccc1)C(=O)N1CCC[C@H]1C(=O)O	> 1.4	180	–	–	–
NCCC[C@H](OP(=O)(O)CCCCc1ccccc1)C(=O)N1CCC[C@H]1C(=O)O	1	390	28	–	–
C[C@H](CP(=O)(O)CCCCc1ccccc1)C(=O)N1CCC[C@H]1C(=O)O	–	220	–	–	–
CCCCCP(=O)(O)O[C@@H](CCCCN)C(=O)N1CCC[C@H]1C(=O)O	0.071	27	57	–	–
CCCCC(C)CP(=O)(O)O[C@@H](CCCCN)C(=O)N1CCC[C@H]1C(=O)O (stereo not given in full)	0.14	40	68	–	–
NCCCC[C@H](OP(=O)(O)CCc1ccccc1)C(=O)N1CCC[C@H]1C(=O)O	0.217	190	65	1.39	–
N=C(N)NCCCC[C@H](OP(=O)(O)CCCCc1ccccc1)C(=O)N1CCC[C@H]1C(=O)O	0.045	6.2	48	–	–
NCCCCC(CP(=O)(O)CCCCc1ccccc1)C(=O)N1CCC[C@H]1C(=O)O (stereo not given in full)	0.18	85	–	35	–
CC(=O)NCCCC[C@H](OP(=O)(O)CCCCc1ccccc1)C(=O)N1CCC[C@H]1C(=O)O	< 1.4	180	–	–	–
CC(C)CCCP(=O)(O)O[C@@H](CCCCN)C(=O)N1CCC[C@H]1C(=O)O	0.095	150	69	–	–
NCCCC[C@H](OP(=O)(O)CCCCCc1ccccc1)C(=O)N1CCC[C@H]1C(=O)O	0.067	14	65	–	–

SMILES	ED50 [1] [µmol/kg]	IC50 [2] [nM]	inhibition in vivo at 5 µmol/kg [3] [%]	ED50 [4] [µmol/kg]	Inhibition [5] [%]
CCCCCCCP(=O)(O)O[C@@H](CCCCN)C(=O)N1CCC[C@H]1C(=O)O	0.12	19	75	0.62	–
CCCCCCCCCP(=O)(O)O[C@@H](CCCCN)C(=O)N1CCC[C@H]1C(=O)O	0.13	31	23	–	–
C[C@H](OP(=O)(O)CCCCc1ccccc1)C(=O)N1CCC[C@H]1C(=O)O	0.75	59	–	> 25	–
C[C@H](N[C@@H](CCc1ccccc1)C(=O)O)C(=O)N1CCC[C@H]1C(=O)O [ENALAPRILAT ANHYDROUS]	0.033	–	–	5.13	–
NCCCC[C@H](OP(=O)(O)CCCc1ccccc1)C(=O)N1CCC[C@H]1C(=O)O	0.069	190	67	2.62	–
C[C@H](NP(=O)(O)CCCCc1ccccc1)C(=O)N1CCC[C@H]1C(=O)O	0.05	12	–	25	–
CC(C)C[C@H](OP(=O)(O)CCCCc1ccccc1)C(=O)N1CCC[C@H]1C(=O)O	–	3800	–	–	–
NCCCCC[C@H](OP(=O)(O)CCCCc1ccccc1)C(=O)N1CCC[C@H]1C(=O)O	> 1.5	110	–	–	–
CCCCCCP(=O)(O)O[C@@H](CCCCN)C(=O)N1CCC[C@H]1C(=O)O	0.036	24	82	0.94	–
NCCCC[C@H](NP(=O)(O)CCCCc1ccccc1)C(=O)N1CCC[C@H]1C(=O)O	0.022	9	–	2.6	–
N=C(N)NCCC[C@H](OP(=O)(O)CCCCc1ccccc1)C(=O)N1CCC[C@H]1C(=O)O	0.12	19	40	–	–
O=C(O)[C@@H]1CCCN1C(=O)[C@H](CCc1ccccc1)OP(=O)(O)CCCCc1ccccc1	29	640	–	–	–
CCCCCC(C)P(=O)(O)O[C@@H](CCCCN)C(=O)N1CCC[C@H]1C(=O)O (stereo not given in full)	0.13	61	29	–	–
CCCCP(=O)(O)O[C@@H](CCCCN)C(=O)N1CCC[C@H]1C(=O)O	0.091	96	27	–	–
N=C(N)NCCCCC[C@H](OP(=O)(O)CCCCc1ccccc1)C(=O)N1CCC[C@H]1C(=O)O	> 1.5	32	–	–	–
C[C@H](CS)C(=O)N1CCC[C@H]1C(=O)O [CAPTOPRIL]	0.092	–	–	0.73	–
NCCCC[C@H](OP(=O)(O)CCCCC1CCCCC1)C(=O)N1CCC[C@H]1C(=O)O	0.18	55	68	2.3	–
